Converted amounts (≈) assume the structure as drawn. The source made the active and inactive calls. No cut-off for these calls is given here.
What was measured:
[1] = target: T1, Quinolone resistance protein NorA (Staphylococcus aureus) (UniProt P0A0J7); assay: Inhibition of NorA in Staphylococcus aureus 1199B assessed as inhibition of ethidium bromide efflux at 50 uM by fluorimetry
T1 sequence (whole entry): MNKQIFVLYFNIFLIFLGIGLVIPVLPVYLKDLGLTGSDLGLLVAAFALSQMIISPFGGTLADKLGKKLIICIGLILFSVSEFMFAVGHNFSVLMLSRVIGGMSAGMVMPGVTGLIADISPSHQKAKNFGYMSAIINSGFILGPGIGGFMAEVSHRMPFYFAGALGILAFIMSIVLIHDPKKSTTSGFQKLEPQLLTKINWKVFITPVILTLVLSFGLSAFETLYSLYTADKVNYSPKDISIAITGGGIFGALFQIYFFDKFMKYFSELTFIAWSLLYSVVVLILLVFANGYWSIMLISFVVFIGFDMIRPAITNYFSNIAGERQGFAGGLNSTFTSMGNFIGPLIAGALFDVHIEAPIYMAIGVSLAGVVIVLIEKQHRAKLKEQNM
Procedure, shortened: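 Fluorometric measurement of EtBr loss from norA-overexpressing SA-1199B, with compounds screened at 50 μM. Performed in duplicate; value is mean total efflux over a 5 min time course, expressed as percent inhibition.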

[2] = tested on: Staphylococcus aureus; assay: Antibacterial activity against NorA-expressing Staphylococcus aureus 1199B by M7-A7 CLSI microdilution method; format: functional
[3] = tested on: Staphylococcus aureus; assay: Antibacterial activity against wild-type Staphylococcus aureus ATCC 25923 by M7-A7 CLSI microdilution method; format: functional
[4] = tested on: Staphylococcus aureus; assay: Antibacterial activity against Staphylococcus aureus K1902 bearing norA-deficient mutation by M7-A7 CLSI microdilution method; format: functional
[5] = tested on: Staphylococcus aureus; assay: Antibacterial activity against Staphylococcus aureus K2378 bearing norA++ efficient mutation by M7-A7 CLSI microdilution method; format: functional
[6] = tested on: Staphylococcus aureus; assay: Antibacterial activity against wild-type norA expressing Staphylococcus aureus 1199 by M7-A7 CLSI microdilution method; format: functional
[7] = tested on: Staphylococcus aureus; assay: Antibacterial activity against Staphylococcus aureus 1199B norA++ and A116E GrlA mutation by M7-A7 CLSI microdilution method; format: functional
[8] = tested on: Staphylococcus aureus; assay: Potentiation of ciprofloxacin-antibacterial activity against wild-type Staphylococcus aureus ATCC 25923 assessed as reduction in ciprofloxacin MIC by M7-A7 CLSI microdilution method; format: functional, organism-based
[9] = target: T1, Quinolone resistance protein NorA (Staphylococcus aureus); assay: Inhibition of NorA in Staphylococcus aureus 1199B norA++ and A116E GrlA mutation assessed as reduction in ciprofloxacin MIC at 100 ug/mL
[10] = target: T1, Quinolone resistance protein NorA (Staphylococcus aureus); assay: Inhibition of NorA in Staphylococcus aureus K2378 bearing norA++ efficient mutation assessed as reduction in ciprofloxacin MIC at 12.5 ug/mL
[11] = target: T1, Quinolone resistance protein NorA (Staphylococcus aureus); assay: Inhibition of wild-type norA expressing Staphylococcus aureus 1199 assessed as reduction in ciprofloxacin MIC
[12] = target: T2, Quinolone resistance protein NorA (Staphylococcus aureus, UniProt P0A0J7); assay: Inhibition of NorA in Staphylococcus aureus 1199B assessed as inhibition of ethidium bromide efflux dose response curve based fluorometric assay
T2 sequence (P0A0J7 whole entry): T1 sequence (whole entry)
Procedure, shortened: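 Fluorometric EtBr efflux (loss of EtBr) from S. aureus SA-1199B (norA-overexpressing); dose-response curves built to assess activity at concentrations below the 50 μM screening level; duplicate experiments, result expressed as mean total efflux over a 5 min time course; IC50 derived from the curves.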

[13] = target: T1, Quinolone resistance protein NorA (Staphylococcus aureus); details: 1199B, 25 ug/mL
[14] = target: T1, Quinolone resistance protein NorA (Staphylococcus aureus); assay: Inhibition of NorA in Staphylococcus aureus K2378 bearing norA++ efficient mutation assessed as reduction in ciprofloxacin MIC at 3.13 ug/mL
[15] = target: T1, Quinolone resistance protein NorA (Staphylococcus aureus); assay: Inhibition of NorA in Staphylococcus aureus 1199B norA++ and A116E GrlA mutation assessed as reduction in ciprofloxacin MIC at >12.5 ug/mL
[16] = tested on: Staphylococcus aureus; assay: Potentiation of ciprofloxacin-antibacterial activity against Staphylococcus aureus K1902 bearing norA-deficient mutation assessed as reduction in ciprofloxacin MIC at 0.78 ug/mL by M7-A7 CLSI microdilution method; format: functional
[17] = tested on: Staphylococcus aureus; assay: Potentiation of ciprofloxacin-antibacterial activity against Staphylococcus aureus K1902 bearing norA-deficient mutation assessed as reduction in ciprofloxacin MIC at >25 ug/mL by M7-A7 CLSI microdilution method; format: functional
[18] = target: T1, Quinolone resistance protein NorA (Staphylococcus aureus); assay: Inhibition of NorA in Staphylococcus aureus 1199B norA++ and A116E GrlA mutation assessed as reduction in ciprofloxacin MIC at 50 ug/mL
[19] = target: T1, Quinolone resistance protein NorA (Staphylococcus aureus); assay: Inhibition of NorA in Staphylococcus aureus K2378 bearing norA++ efficient mutation assessed as reduction in ciprofloxacin MIC at 1.56 ug/mL
[20] = target: T1, Quinolone resistance protein NorA (Staphylococcus aureus); assay: Inhibition of NorA in Staphylococcus aureus K2378 bearing norA++ efficient mutation assessed as reduction in ciprofloxacin MIC at 6.25 ug/mL
[21] = target: T1, Quinolone resistance protein NorA (Staphylococcus aureus); assay: Inhibition of NorA in Staphylococcus aureus 1199B norA++ and A116E GrlA mutation assessed as reduction in ciprofloxacin MIC at >=12.5 ug/mL

Row | Compound | inhibition [1] | MIC [2] | MIC [3] | MIC [4] | MIC [5] | MIC [6] | MIC [7] | Activity [8] | inhibition [11] | also measured
1 | CCN(CC)CCOc1cc(-c2ccc(OCCN3CCCCC3)cc2)nc2ccccc12 | – | > 223 µM | 100 µg/mL (≈ 223 µM) | 100 µg/mL (≈ 223 µM) | 100 µg/mL (≈ 223 µM) | > 100 µg/mL | > 100 µg/mL | inactive | inactive | inhibition [9]: inactive; fold change (FC) [10]: 4
2 | Fc1ccc([C@@H]2CCNC[C@H]2COc2ccc3c(c2)OCO3)cc1 [PAROXETINE] | 89.7% | > 303 µM | > 100 µg/mL | > 100 µg/mL | 100 µg/mL (≈ 304 µM) | > 100 µg/mL | > 100 µg/mL | inactive | inactive | IC50 [12]: 7 µM; inhibition [13]: inactive
3 | CCCOc1ccc(-c2cc(=O)c3ccccc3n2C)cc1 | 33.9% | – | – | – | – | – | – | – | – | –
4 | CCCOc1ccc(-c2cc(OCCN(CC)CC)c3ccccc3n2)cc1 | – | > 241 µM | 100 µg/mL (≈ 264 µM) | 50 µg/mL (≈ 132 µM) | 50 µg/mL (≈ 132 µM) | > 100 µg/mL | > 100 µg/mL | inactive | inactive | fold change (FC) [14]: 16; fold change (FC) [15]: 8; IC50 [12]: 7 µM; fold change (FC) [16]: 4; fold change (FC) [17]: 8
5 | CCCOc1ccc(-c2cc(O)c3ccccc3n2)cc1 | 0% | – | – | – | – | – | – | – | – | –
6 | CCCOc1ccc(-c2cc(=O)c3ccccc3n2CCN2CCCCC2)cc1 | – | > 256 µM | > 100 µg/mL | > 100 µg/mL | > 100 µg/mL | > 100 µg/mL | > 100 µg/mL | inactive | inactive | inhibition [18]: inactive; fold change (FC) [19]: 4
7 | CCCOc1ccc(-c2cc(OCCN3CCCCC3)c3ccccc3n2)cc1 | – | 256 µM (≈ 100 µg/mL) | 100 µg/mL (≈ 256 µM) | 50 µg/mL (≈ 128 µM) | 50 µg/mL (≈ 128 µM) | 100 µg/mL (≈ 256 µM) | 100 µg/mL (≈ 256 µM) | inactive | inactive | fold change (FC) [20]: 16; fold change (FC) [21]: 16; IC50 [12]: 7 µM; fold change (FC) [16]: 4; fold change (FC) [17]: 8
8 | COC(=O)[C@H]1[C@H]2C[C@@H]3c4[nH]c5cc(OC)ccc5c4CCN3C[C@H]2C[C@@H](OC(=O)c2cc(OC)c(OC)c(OC)c2)[C@@H]1OC [RESERPINE] | – | > 164 µM | > 100 µg/mL | > 100 µg/mL | > 100 µg/mL | > 100 µg/mL | > 100 µg/mL | inactive | inactive | IC50 [12]: 7 µM
9 | Cn1c(-c2ccccc2)cc(=O)c2cc(O)c(O)cc21 | 0% | – | – | – | – | – | – | – | – | –

Continued, in another order:

Row | inhibition [1] | Compound | MIC [2] | MIC [3] | MIC [4] | MIC [5] | MIC [6] | MIC [7] | Activity [8] | inhibition [11] | also measured
10 | 0% | Cn1c(-c2ccc(O)cc2)cc(=O)c2cc(O)c(O)cc21 | – | – | – | – | – | – | – | – | –
11 | 63.7% | CCCOc1ccc(-c2cc(OC)c3ccccc3n2)cc1 | – | – | – | – | – | – | – | – | –
12 | 0% | Cn1c(-c2ccc(OCCN3CCOCC3)cc2)cc(=O)c2ccccc21 | – | – | – | – | – | – | – | – | –
13 | 0% | COc1cc2c(=O)cc(-c3ccc(O)cc3)n(C)c2cc1OC | – | – | – | – | – | – | – | – | –
14 | 0% | COc1ccc(-c2cc(=O)c3ccccc3n2C)cc1 | – | – | – | – | – | – | – | – | –
15 | 0% | Cn1c(-c2ccc(O)cc2)cc(=O)c2ccccc21 | – | – | – | – | – | – | – | – | –
16 | 0% | CCCOc1ccc(-c2cc(=O)c3cc(OC)c(OC)cc3n2C)cc1 | – | – | – | – | – | – | – | – | –

Reference: ChEMBL document CHEMBL1811797, “Evolution from a natural flavones nucleus to obtain 2-(4-Propoxyphenyl)quinoline derivatives as potent inhibitors of the S. aureus NorA efflux pump” (J Med Chem, 2011)
